≈ marks a conversion by molar mass, not a printed value. Calls of active or inactive are those of the source. The rule behind the calls is not given here.
What was measured:
Bacillus cereus [1] = assay: Antimicrobial activity against Bacillus cereus at 10 ug/disk after 24 hrs by disk diffusion assay; format: functional
Method in brief: (§1)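 Disc diffusion on 4 mm filter discs. Bacteria are grown overnight in LB at 28 C, then adjusted in saline to 1.0 × 10^5 cfu/ml. The suspension is mixed into top agar over peptone agar plates. Plates are incubated 24 h at 28 C, and growth-inhibition zone diameter is measured. Streptomycin and ampicillin controls are applied from a 1 mg/ml stock. Tests are done in duplicate.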

Micrococcus flavus [2] = assay: Antimicrobial activity against Micrococcus flavus at 10 ug/disk after 24 hrs by disk diffusion assay; format: functional; method in brief: as §1
Staphylococcus aureus [3] = assay: Antimicrobial activity against Staphylococcus aureus at 10 ug/disk after 24 hrs by disk diffusion assay; format: functional; method in brief: as §1
Escherichia coli [4] = assay: Antimicrobial activity against Escherichia coli at 10 ug/disk after 24 hrs by disk diffusion assay; format: functional; method in brief: as §1
Pseudomonas aeruginosa [5] = assay: Antimicrobial activity against Pseudomonas aeruginosa at 10 ug/disk after 24 hrs by disk diffusion assay; format: functional; method in brief: as §1
Enterobacter cloacae [6] = assay: Antimicrobial activity against Enterobacter cloacae at 10 ug/disk after 24 hrs by disk diffusion assay; format: functional; method in brief: as §1
Salmonella typhimurium [7] = assay: Antimicrobial activity against Salmonella Typhimurium at 10 ug/disk after 24 hrs by disk diffusion assay; format: functional, organism-based; details: Salmonella enterica subsp. enterica serovar Typhimurium; method in brief: as §1
Listeria monocytogenes [8] = assay: Antimicrobial activity against Listeria monocytogenes at 10 ug/disk after 24 hrs by disk diffusion assay; format: functional; method in brief: as §1
Bacillus cereus [9] = assay: Antimicrobial activity against Bacillus cereus at 1 umol/disk after 24 hrs by disk diffusion assay; format: functional; method in brief: as §1
Micrococcus flavus [10] = assay: Antimicrobial activity against Micrococcus flavus at 1 umol/disk after 24 hrs by disk diffusion assay; format: functional; method in brief: as §1
Staphylococcus aureus [11] = assay: Antimicrobial activity against Staphylococcus aureus at 1 umol/disk after 24 hrs by disk diffusion assay; format: functional; method in brief: as §1
Escherichia coli [12] = assay: Antimicrobial activity against Escherichia coli at 1 umol/disk after 24 hrs by disk diffusion assay; format: functional; method in brief: as §1
Pseudomonas aeruginosa [13] = assay: Antimicrobial activity against Pseudomonas aeruginosa at 1 umol/disk after 24 hrs by disk diffusion assay; format: functional; method in brief: as §1
Enterobacter cloacae [14] = assay: Antimicrobial activity against Enterobacter cloacae at 1 umol/disk after 24 hrs by disk diffusion assay; format: functional; method in brief: as §1
Salmonella typhimurium [15] = assay: Antimicrobial activity against Salmonella Typhimurium at 1 umol/disk after 24 hrs by disk diffusion assay; format: functional, organism-based; details: Salmonella enterica subsp. enterica serovar Typhimurium; method in brief: as §1
Listeria monocytogenes [16] = assay: Antimicrobial activity against Listeria monocytogenes at 1 umol/disk after 24 hrs by disk diffusion assay; format: functional; method in brief: as §1
Bacillus cereus [17] = assay: Antimicrobial activity against Bacillus cereus at 1 umol/spot after 18 hrs by TLC-bioautographic method; format: functional
Method in brief: (§2)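 TLC bioautography. Samples are spotted on silica gel TLC plates, then sprayed with bacteria (1.0 × 10^5 cfu/ml) in tryptic soy broth. Plates are incubated 18 h at 37 C and sprayed with 3% aqueous p-iodonitrotetrazolium violet. After a further 3 h, growth is stopped with 70% EtOH. White zones on a pink background are scored as inhibition-zone diameter with standard errors.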

Micrococcus flavus [18] = assay: Antimicrobial activity against Micrococcus flavus at 1 umol/spot after 18 hrs by TLC-bioautographic method; format: functional; method in brief: as §2
Staphylococcus aureus [19] = assay: Antimicrobial activity against Staphylococcus aureus at 1 umol/spot after 18 hrs by TLC-bioautographic method; format: functional; method in brief: as §2
Escherichia coli [20] = assay: Antimicrobial activity against Escherichia coli at 1 umol/spot after 18 hrs by TLC-bioautographic method; format: functional; method in brief: as §2
Pseudomonas aeruginosa [21] = assay: Antimicrobial activity against Pseudomonas aeruginosa at 1 umol/spot after 18 hrs by TLC-bioautographic method; format: functional; method in brief: as §2
Enterobacter cloacae [22] = assay: Antimicrobial activity against Enterobacter cloacae at 1 umol/spot after 18 hrs by TLC-bioautographic method; format: functional; method in brief: as §2
Salmonella typhimurium [23] = assay: Antimicrobial activity against Salmonella Typhimurium at 1 umol/spot after 18 hrs by TLC-bioautographic method; format: functional; method in brief: as §2
Listeria monocytogenes [24] = assay: Antimicrobial activity against Listeria monocytogenes at 1 umol/spot after 18 hrs by TLC-bioautographic method; format: functional; method in brief: as §2
Bacillus cereus [25] = assay: Antimicrobial activity against Bacillus cereus after 24 hrs by microdilution technique; format: functional
Method in brief: (§3)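 Broth microdilution in LB medium. Inoculum is 1.0 × 10^4 cfu per well, from a saline-adjusted suspension of 1.0 × 10^5 cfu/ml. Compounds are dissolved in DMSO. Incubated 24 h at 28 C. MIC is the lowest concentration with no visible growth under a binocular microscope. MBC is read by subculture into fresh broth for 72 h, with no growth taken as 99.5% kill. OD is read at 655 nm.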

Micrococcus flavus [26] = assay: Antimicrobial activity against Micrococcus flavus after 24 hrs by microdilution technique; format: functional; method in brief: as §3
Staphylococcus aureus [27] = assay: Antimicrobial activity against Staphylococcus aureus after 24 hrs by microdilution technique; format: functional; method in brief: as §3
Escherichia coli [28] = assay: Antimicrobial activity against Escherichia coli after 24 hrs by microdilution technique; format: functional; method in brief: as §3
Pseudomonas aeruginosa [29] = assay: Antimicrobial activity against Pseudomonas aeruginosa after 24 hrs by microdilution technique; format: functional; method in brief: as §3
Enterobacter cloacae [30] = assay: Antimicrobial activity against Enterobacter cloacae after 24 hrs by microdilution technique; format: functional; method in brief: as §3
Salmonella typhimurium [31] = assay: Antimicrobial activity against Salmonella Typhimurium after 24 hrs by microdilution technique; format: functional, Salmonella enterica subsp. enterica serovar Typhimurium; details: Salmonella enterica; method in brief: as §3
Listeria monocytogenes [32] = assay: Antimicrobial activity against Listeria monocytogenes after 24 hrs by microdilution technique; format: functional; method in brief: as §3

SMILES	inhibition zone (IZ) (Bacillus cereus [1])	inhibition zone (IZ) (Micrococcus flavus [2])	inhibition zone (IZ) (Escherichia coli [4])	inhibition zone (IZ) (Pseudomonas aeruginosa [5])	inhibition zone (IZ) (Enterobacter cloacae [6])	inhibition zone (IZ) (Salmonella typhimurium [7])	inhibition zone (IZ) (Listeria monocytogenes [8])	inhibition zone (IZ) (Bacillus cereus [9])	inhibition zone (IZ) (Micrococcus flavus [10])	inhibition zone (IZ) (Staphylococcus aureus [11])	inhibition zone (IZ) (Escherichia coli [12])	inhibition zone (IZ) (Pseudomonas aeruginosa [13])	inhibition zone (IZ) (Enterobacter cloacae [14])	inhibition zone (IZ) (Salmonella typhimurium [15])	inhibition zone (IZ) (Listeria monocytogenes [16])	inhibition zone (IZ) (Bacillus cereus [17])	inhibition zone (IZ) (Micrococcus flavus [18])	inhibition zone (IZ) (Staphylococcus aureus [19])	inhibition zone (IZ) (Escherichia coli [20])	inhibition zone (IZ) (Pseudomonas aeruginosa [21])	further results
O=C(/C=C/c1cccs1)c1ccc(Nc2nc(Nc3ccccc3)nc(Nc3ccccc3)n2)cc1	inactive	inactive	inactive	inactive	inactive	inactive	inactive	inactive	inactive	inactive	inactive	inactive	inactive	inactive	inactive	inactive	inactive	inactive	inactive	inactive	inhibition zone (IZ) (Staphylococcus aureus [3]): inactive; inhibition zone (IZ) (Enterobacter cloacae [22]): 0.08 millimeter; inhibition zone (IZ) (Salmonella typhimurium [23]; Salmonella enterica subsp. enterica serovar Typhimurium): inactive; inhibition zone (IZ) (Listeria monocytogenes [24]): 0.08 millimeter; MBC (Bacillus cereus [25]): 408 µM (≈ 200 µg/mL); MIC (Bacillus cereus [25]): 204 µM (≈ 100 µg/mL); MBC (Micrococcus flavus [26]): 408 µM (≈ 200 µg/mL); MIC (Micrococcus flavus [26]): 204 µM (≈ 100 µg/mL); MBC (Staphylococcus aureus [27]): 816 µM (≈ 400 µg/mL); MIC (Staphylococcus aureus [27]): 408 µM (≈ 200 µg/mL); MBC (Escherichia coli [28]): 816 µM (≈ 400 µg/mL); MIC (Escherichia coli [28]): 408 µM (≈ 200 µg/mL); MBC (Pseudomonas aeruginosa [29]): 816 µM (≈ 400 µg/mL); MIC (Pseudomonas aeruginosa [29]): 408 µM (≈ 200 µg/mL); MBC (Enterobacter cloacae [30]): 408 µM (≈ 200 µg/mL); MIC (Enterobacter cloacae [30]): 204 µM (≈ 100 µg/mL); MBC (Salmonella typhimurium [31]): 816 µM (≈ 400 µg/mL); MIC (Salmonella typhimurium [31]): 408 µM (≈ 200 µg/mL); MBC (Listeria monocytogenes [32]): 816 µM (≈ 400 µg/mL); MIC (Listeria monocytogenes [32]): 408 µM (≈ 200 µg/mL)
O=C(/C=C/c1ccc(Cl)cc1)c1ccc(Nc2nc(Nc3ccccc3)nc(Nc3ccccc3)n2)cc1	inactive	inactive	inactive	inactive	inactive	inactive	inactive	inactive	inactive	inactive	inactive	inactive	inactive	inactive	inactive	inactive	0.07 millimeter	inactive	inactive	inactive	inhibition zone (IZ) (Staphylococcus aureus [3]): inactive; inhibition zone (IZ) (Enterobacter cloacae [22]): 0.08 millimeter; inhibition zone (IZ) (Salmonella typhimurium [23]): 0.09 millimeter; inhibition zone (IZ) (Listeria monocytogenes [24]): 0.07 millimeter; MBC (Bacillus cereus [25]): 386 µM (≈ 200 µg/mL); MIC (Bacillus cereus [25]): 193 µM (≈ 100 µg/mL); MBC (Micrococcus flavus [26]): 386 µM (≈ 200 µg/mL); MIC (Micrococcus flavus [26]): 193 µM (≈ 100 µg/mL); MBC (Staphylococcus aureus [27]): 772 µM (≈ 401 µg/mL); MIC (Staphylococcus aureus [27]): 386 µM (≈ 200 µg/mL); MBC (Escherichia coli [28]): 772 µM (≈ 401 µg/mL); MIC (Escherichia coli [28]): 772 µM (≈ 401 µg/mL); MBC (Pseudomonas aeruginosa [29]): 772 µM (≈ 401 µg/mL); MIC (Pseudomonas aeruginosa [29]): 386 µM (≈ 200 µg/mL); MBC (Enterobacter cloacae [30]): 386 µM (≈ 200 µg/mL); MIC (Enterobacter cloacae [30]): 193 µM (≈ 100 µg/mL); MBC (Salmonella typhimurium [31]): 772 µM (≈ 401 µg/mL); MIC (Salmonella typhimurium [31]): 386 µM (≈ 200 µg/mL); MBC (Listeria monocytogenes [32]): 772 µM (≈ 401 µg/mL); MIC (Listeria monocytogenes [32]): 386 µM (≈ 200 µg/mL)
N#Cc1c(-c2ccco2)cc(-c2ccc(Nc3nc(Nc4ccccc4)nc(Nc4ccccc4)n3)cc2)nc1N	inactive	inactive	inactive	inactive	inactive	inactive	inactive	inactive	inactive	0.03	inactive	inactive	inactive	inactive	inactive	inactive	inactive	inactive	inactive	inactive	zone of inhibition at 10 µg/disc (Staphylococcus aureus [3]; read-out: IZ): 6 mm; inhibition zone (IZ) (Enterobacter cloacae [22]): 0.09 millimeter; inhibition zone (IZ) (Salmonella typhimurium [23]): 0.07 millimeter; inhibition zone (IZ) (Listeria monocytogenes [24]): 0.08 millimeter; MBC (Bacillus cereus [25]): 186 µM (≈ 100 µg/mL); MIC (Bacillus cereus [25]): 93 µM (≈ 50 µg/mL); MBC (Micrococcus flavus [26]): 186 µM (≈ 100 µg/mL); MIC (Micrococcus flavus [26]): 93 µM (≈ 50 µg/mL); MBC (Staphylococcus aureus [27]): 372 µM (≈ 200 µg/mL); MIC (Staphylococcus aureus [27]): 186 µM (≈ 100 µg/mL); MBC (Escherichia coli [28]): 186 µM (≈ 100 µg/mL); MIC (Escherichia coli [28]): 93 µM (≈ 50 µg/mL); MBC (Pseudomonas aeruginosa [29]): 744 µM (≈ 400 µg/mL); MIC (Pseudomonas aeruginosa [29]): 372 µM (≈ 200 µg/mL); MBC (Enterobacter cloacae [30]): 372 µM (≈ 200 µg/mL); MIC (Enterobacter cloacae [30]): 186 µM (≈ 100 µg/mL); MBC (Salmonella typhimurium [31]): 372 µM (≈ 200 µg/mL); MIC (Salmonella typhimurium [31]): 186 µM (≈ 100 µg/mL); MBC (Listeria monocytogenes [32]): 744 µM (≈ 400 µg/mL); MIC (Listeria monocytogenes [32]): 372 µM (≈ 200 µg/mL)

From ChEMBL document CHEMBL1154716, “Synthesis of some new S-triazine based chalcones and their derivatives as potent antimicrobial agents” (2010)
